Reference: ChEMBL document CHEMBL1126794, “2-(Quinuclidin-3-yl)pyrido[4,3-b]indol-1-ones and isoquinolin-1-ones. Potent conformationally restricted 5-HT3 receptor antagonists” (J Med Chem, 1993)

How the values were obtained:
[1] = biological target: T1, Serotonin 3 (5-HT3) receptor (Rattus norvegicus, UniProt P35563+Q9JJ16); assay: Binding affinity against 5-hydroxytryptamine 3 (5-HT3) receptor in rat brain cortical membranes using radioligand [3H]quipazine; assay type: cell membranes
T1 sequence (P35563 whole entry): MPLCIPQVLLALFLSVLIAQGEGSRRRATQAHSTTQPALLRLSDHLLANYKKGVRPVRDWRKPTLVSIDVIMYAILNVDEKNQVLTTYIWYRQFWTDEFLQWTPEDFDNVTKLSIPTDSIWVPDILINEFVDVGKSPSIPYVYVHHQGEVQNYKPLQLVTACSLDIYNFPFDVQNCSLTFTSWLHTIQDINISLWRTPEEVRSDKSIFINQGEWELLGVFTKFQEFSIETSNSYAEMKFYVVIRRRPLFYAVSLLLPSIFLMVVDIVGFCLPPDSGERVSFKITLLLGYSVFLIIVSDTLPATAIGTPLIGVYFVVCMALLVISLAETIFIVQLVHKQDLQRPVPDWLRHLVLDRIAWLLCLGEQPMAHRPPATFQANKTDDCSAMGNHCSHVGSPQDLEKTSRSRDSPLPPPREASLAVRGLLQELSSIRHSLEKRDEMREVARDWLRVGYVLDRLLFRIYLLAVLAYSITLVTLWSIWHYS
T1 sequence (Q9JJ16 whole entry): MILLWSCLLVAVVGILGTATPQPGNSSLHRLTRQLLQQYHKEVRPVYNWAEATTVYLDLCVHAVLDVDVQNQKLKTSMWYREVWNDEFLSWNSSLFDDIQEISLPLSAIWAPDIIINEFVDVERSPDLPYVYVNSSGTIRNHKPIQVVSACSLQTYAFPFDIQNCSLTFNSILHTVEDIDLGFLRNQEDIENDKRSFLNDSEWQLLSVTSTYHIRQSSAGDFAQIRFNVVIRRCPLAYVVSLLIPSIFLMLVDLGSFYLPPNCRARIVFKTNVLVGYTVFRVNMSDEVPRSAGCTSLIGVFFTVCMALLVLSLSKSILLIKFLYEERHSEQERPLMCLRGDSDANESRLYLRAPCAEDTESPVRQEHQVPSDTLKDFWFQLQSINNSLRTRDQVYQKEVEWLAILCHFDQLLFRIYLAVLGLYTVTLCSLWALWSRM
Outline: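 Rat cerebral cortex membranes, washed in 50 mM Tris pH 7.4, incubated 45 min at 25 °C in Tris-Krebs buffer pH 7.4 with 0.3–0.7 nM [3H]quipazine plus 0.1 μM paroxetine. Ten test concentrations from 1e-12 to 1e-4 M. Nonspecific binding defined with 1.0 μM racemic zacopride. Filtration, scintillation counting, IC50 by iterative fit, Ki by Cheng-Prusoff. Means of ≥3 determinations, or of two.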

Canis familiaris [2] = assay: Inhibition of emesis induced by intravenous administration of cisplatin in 6 dogs at 0.03 mg/kg (p<0.01); assay type: functional, Canis lupus familiaris
Mustela putorius furo [3] = assay: Inhibition of emesis induced by intravenous administration of cisplatin in 6 ferrets at 0.01 mg/kg (p<0.005); assay type: functional
Mustela putorius furo [4] = assay: Inhibition of emesis induced by peroral administration of cisplatin in 6 ferrets at 0.001 mg/kg; assay type: functional; details: route oral
Canis familiaris [5] = assay: Inhibition of emesis induced by peroral administration of cisplatin in 6 dogs at 0.1 mg/kg (p<0.01); assay type: functional, Canis lupus familiaris; details: route oral
Canis familiaris [6] = assay: Inhibition of emesis induced by peroral administration of cisplatin in 6 dogs at 0.01 mg/kg (p<0.01); assay type: functional, Canis lupus familiaris; details: route oral
Mustela putorius furo [7] = assay: Inhibition of emesis induced by peroral administration of cisplatin in 5 ferrets at 0.1 mg/kg (p<0.005); assay type: functional; details: route oral
Canis familiaris [8] = assay: Inhibition of emesis induced by peroral administration of cisplatin in 6 dogs at 0.001 mg/kg; assay type: functional, Canis lupus familiaris; details: route oral
Rattus norvegicus = assay: Potency to inhibit bradycardiac effect measured by Von Bezold-Jarisch assay in 8 anesthetized rats; assay type: functional; details: read-out: ID50 (the source's name)
Outline: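 Male Sprague-Dawley rats, 250–380 g, under urethane (1.5 g/kg ip), with cannulated trachea and femoral veins; heart rate recorded by ECG. Lowest consistent bradycardic dose of 2-methyl-5-HT titrated iv, then given every 12 min. Increasing iv doses given 5 min before each challenge, with saline vehicle group.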

Canis familiaris [9] = assay: Inhibition of emesis induced by intravenous administration of cisplatin in 6 dogs at 0.001 mg/kg (p<0.05); assay type: functional, Canis lupus familiaris
Mustela putorius furo [10] = assay: Inhibition of emesis induced by intravenous administration of cisplatin in 6 ferrets at 0.1 mg/kg (p<0.005); assay type: functional
Mustela putorius furo [11] = assay: Inhibition of emesis induced by peroral administration of cisplatin in 6 ferrets at 0.01 mg/kg (p<0.005); assay type: functional; details: route oral
Mustela putorius furo [12] = assay: Inhibition of emesis induced by intravenous administration of cisplatin in 5 ferrets at 0.03 mg/kg (p<0.005); assay type: functional
Canis familiaris [13] = assay: Inhibition of emesis induced by intravenous administration of cisplatin in 6 dogs at 0.003 mg/kg (p<0.01); assay type: functional, Canis lupus familiaris
Mustela putorius furo [14] = assay: Inhibition of emesis induced by peroral administration of cisplatin in 6 ferrets at 0.003 mg/kg (p<0.05); assay type: functional; details: route oral
Mustela putorius furo [15] = assay: Inhibition of emesis induced by intravenous administration of cisplatin in 9 ferrets at 0.001 mg/kg; assay type: functional
Canis familiaris [16] = assay: Inhibition of emesis induced by peroral administration of cisplatin in 6 dogs at 0.03 mg/kg (p<0.01); assay type: functional, Canis lupus familiaris; details: route oral
Canis familiaris [17] = assay: Inhibition of emesis induced by peroral administration of cisplatin in 6 dogs at 0.003 mg/kg; assay type: functional, Canis lupus familiaris; details: route oral
Mustela putorius furo [18] = assay: Inhibition of emesis induced by intravenous administration of cisplatin in 5 ferrets at 0.003 mg/kg; assay type: functional
Mustela putorius furo [19] = assay: Inhibition of emesis induced by peroral administration of cisplatin in 5 ferrets at 0.03 mg/kg (p<0.005); assay type: functional; details: route oral

Cc1ccccc1C(=O)NC1CN2CCC1CC2 (stereo unspecified)
Ki [1]: 631 nM

COc1cccc2c1CCN(C1CC3CCC(C1)N3C)C2=O (stereo unspecified)
Ki [1]: 10 nM

O=C1c2cccc3c2[C@H](CCC3)CN1[C@H]1CN2CCC1CC2
Ki [1]: 2.51 nM

Cl.O=C1c2cccc3c2[C@H](CCC3)CN1[C@@H]1CN2CCC1CC2 [PALONOSETRON HYDROCHLORIDE]
No. of emetic episodes (Canis familiaris [2]): 1.33 | No. of emetic episodes (Mustela putorius furo [3]): 0 | No. of emetic episodes (Mustela putorius furo [4]): 15.17 | No. of emetic episodes (Canis familiaris [5]): 0 | No. of emetic episodes (Canis familiaris [6]): 4 | No. of emetic episodes (Mustela putorius furo [7]): 0.8 | No. of emetic episodes (Canis familiaris [8]): 12.83 | ED50 (Rattus norvegicus): 0.02 µg/kg | No. of emetic episodes (Canis familiaris [9]): 7.17 | No. of emetic episodes (Mustela putorius furo [10]): 0.17 | No. of emetic episodes (Mustela putorius furo [11]): 2.17 | No. of emetic episodes (Mustela putorius furo [12]): 0 | No. of emetic episodes (Canis familiaris [13]): 4.33 | No. of emetic episodes (Mustela putorius furo [14]): 7.17 | No. of emetic episodes (Mustela putorius furo [15]): 9.67 | No. of emetic episodes (Canis familiaris [16]): 2.67 | Ki [1]: 0.0398 nM | No. of emetic episodes (Canis familiaris [17]): 16.17 | No. of emetic episodes (Mustela putorius furo [18]): 0.6 | No. of emetic episodes (Mustela putorius furo [19]): 1.8

O=c1c2ccccc2c(-c2ccccc2)cn1[C@@H]1CN2CCC1CC2
Ki [1]: 2.51 nM

CCc1cccc2c1CCN(C1CN3CCC1CC3)C2=O.Cl (stereo unspecified)
ED50 (Rattus norvegicus): 0.18 µg/kg | Ki [1]: 0.2 nM

O=C(N[C@@H]1CN2CCC1CC2)c1c2n(c3ccccc13)CCCCC2
Ki [1]: 5.01 nM

COc1cc(N)c(Cl)cc1C(=O)N[C@H]1CN2CCC1CC2 [(R)ZACOPRIDE]
Ki [1]: 3.16 nM

O=C(N[C@H]1CN2CCC1CC2)c1c2n(c3ccccc13)CCCC2
Ki [1]: 12.6 nM

CCc1cccc(C(=O)N[C@@H]2CN3CCC2CC3)c1C
Ki [1]: 501 nM

COc1ccc2c3c(cn(C4CN5CCC4CC5)c(=O)c13)CCC2 (stereo unspecified)
Ki [1]: 158 nM

CCc1cccc2c(=O)n([C@@H]3CN4CCC3CC4)ccc12.Cl
ED50 (Rattus norvegicus): 0.13 µg/kg | Ki [1]: 0.2 nM

O=c1c2ccccc2ccn1C1CN2CCC1CC2 (stereo unspecified)
Ki [1]: 10 nM

Cn1cc(C(=O)NC2CN3CCC2CC3)c2ccccc21 (stereo unspecified)
Ki [1]: 2 nM

COc1cccc2c(=O)n([C@@H]3CN4CCC3CC4)ccc12.Cl
ED50 (Rattus norvegicus): 0.03 µg/kg | Ki [1]: 0.158 nM

O=c1c2cccc3c2c(cn1[C@H]1CN2CCC1CC2)CC3
Ki [1]: 25.1 nM

CCCc1cn([C@@H]2CN3CCC2CC3)c(=O)c2ccccc12
Ki [1]: 5.01 nM

Cc1cccc2c1CCN([C@@H]1CN3CCC1CC3)C2=O.Cl
ED50 (Rattus norvegicus): 0.13 µg/kg | Ki [1]: 0.316 nM

COc1cc(N)c(Cl)cc1C(=O)N[C@@H]1CN2CCC1CC2
Ki [1]: 0.251 nM

COc1cccc2c(=O)n(C3CC4CCC(C3)N4C)ccc12 (stereo unspecified)
Ki [1]: 2.51 nM

Cc1cccc2c(=O)n(C3CN4CCC3CC4)cc(C)c12.Cl (stereo unspecified)
ED50 (Rattus norvegicus): 0.25 µg/kg | Ki [1]: 1 nM

O=C(N[C@@H]1CN2CCC1CC2)c1cccc2c1CCCC2
Ki [1]: 200 nM
